The record followed here is ChEMBL document CHEMBL1629702, “Berberine-INF55 (5-nitro-2-phenylindole) hybrid antimicrobials: effects of varying the relative orientation of the berberine and INF55 components” (Antimicrob Agents Chemother, 2010).

Activity calls are given as the source filed them. No cut-off for these calls is given here. Some results are limits rather than exact numbers.

Data set [1] relates to Staphylococcus aureus. In words: Increase in ethidium bromide uptake in NorA-deficient Staphylococcus aureus K1758 at 3 uM by fluorescence assay in presence of INF55. The class given is functional, organism-based. In a few lines:
(§1)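 S. aureus was grown at 37°C to OD600 1.5, washed in PBS, then energised for 1 h at 37°C in PBS with 10 mM dextrose (OD ~0.8). Cells were washed and diluted to OD ~0.3 in PBS. Hybrid or INF55 was added before ethidium bromide, all at 3 μM. Fluorescence was read at ex 530/em 600 nm, with cell-free compound background subtracted. At least triplicate.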

The subject of data set [2] is Staphylococcus aureus. In words: Antibacterial activity against wild-type Staphylococcus aureus 8325-4 after 18 hrs by two fold serial dilution method. The class given is functional. The note with it: 8325-4, 18 h. In a few lines:
(§2)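 Broth inoculated at 10⁵ cells/ml and serial 2-fold compound dilutions, run in triplicate. Incubated 18 h at 37°C, with growth read as absorbance at 600 nm. MIC is the lowest concentration giving complete growth inhibition.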

Data set [3] relates to Enterococcus faecalis. In words: Antibacterial activity against Enterococcus faecalis infected in Caenorhabditis elegans assessed as organism survival at 20 uM. The class given is functional, organism-based. In a few lines: (§3)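 Gravid glp-4(bn2) sek-1(km4) adults were bleached for eggs, hatched at 15°C for 2 days, then grown on E. coli HB101 at 25°C for 52 h. Sterile adults were infected on E. faecalis MMH594 lawns (kanamycin 80 μg/ml) for 15 h at 15°C. Worms were sorted 15 per well into 20% BHI, 60% M9, kanamycin, nystatin and 1% DMSO, then kept 5 days at 26.3°C. Survival was scored from bright-field images, with median survival (LT50) as the read-out.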

Data set [4] addresses T1, Quinolone resistance protein NorA (Staphylococcus aureus) (UniProt P0A0J7).
T1 sequence (whole entry): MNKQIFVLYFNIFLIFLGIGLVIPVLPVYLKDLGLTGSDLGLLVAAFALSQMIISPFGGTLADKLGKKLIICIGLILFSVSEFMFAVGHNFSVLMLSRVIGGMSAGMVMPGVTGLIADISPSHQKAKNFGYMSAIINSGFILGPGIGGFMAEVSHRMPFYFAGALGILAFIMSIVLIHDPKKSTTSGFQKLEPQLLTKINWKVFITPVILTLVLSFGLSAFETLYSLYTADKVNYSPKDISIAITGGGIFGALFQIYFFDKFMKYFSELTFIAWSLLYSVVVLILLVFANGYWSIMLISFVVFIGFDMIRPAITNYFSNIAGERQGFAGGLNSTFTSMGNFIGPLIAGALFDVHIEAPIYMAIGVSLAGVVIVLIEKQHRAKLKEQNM
In words: Inhibition of NorA in Staphylococcus aureus 8325-4 assessed as ethidium bromide uptake at 3 uM by fluorescence assay. Summed up: as §1

Data set [5] relates to Staphylococcus aureus. In words: Antibacterial activity against Staphylococcus aureus K2378 overexpressing NorA after 18 hrs by two fold serial dilution method. It counts as functional. The note with it: K2378, 18 h. Summed up: as §2
Data set [6] concerns the target T1, Quinolone resistance protein NorA (Staphylococcus aureus). In words: Inhibition of NorA in Staphylococcus aureus 8325-4 assessed as increase in ethidium bromide uptake at 3 uM by fluorescence assay in presence of INF55. Summed up:
as §1

Data set [7] shares this target. In words: Inhibition of NorA in Staphylococcus aureus K2378 overexpressing NorA assessed as ethidium bromide uptake at 3 uM by fluorescence assay in presence of INF55. In a few lines: as §1
For data set [8] the target is unchanged. In words: Inhibition of NorA in Staphylococcus aureus K2378 overexpressing NorA assessed as ethidium bromide uptake at 3 uM by fluorescence assay. In a few lines: as §1
Data set [9] relates to Staphylococcus aureus. Description: Antibacterial activity against NorA-deficient Staphylococcus aureus K1758 after 18 hrs by two fold serial dilution method. The note with it: K1758, 18 h. It counts as functional. In a few lines:
as §2

The subject of data set [10] is Staphylococcus aureus. Description: Increase in ethidium bromide uptake in NorA-deficient Staphylococcus aureus K1758 at 3 uM by fluorescence assay. It counts as functional, organism-based. Summed up: as §1
Data set [11] addresses T1, Quinolone resistance protein NorA (Staphylococcus aureus). Description: Inhibition of NorA in Staphylococcus aureus K2378 overexpressing NorA assessed as increase in ethidium bromide uptake at 3 uM by fluorescence assay in presence of INF55. Summed up:
as §1

The target is the same in data set [12]. In words: Inhibition of NorA in Staphylococcus aureus 8325-4 assessed as accumulation of Berberine at 3 uM by fluorescence assay in presence of INF55. Summed up: (§4)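 S. aureus was grown at 37°C to OD600 1.5, washed, then energised for 1 h at 37°C in PBS with 10 mM dextrose. Cells were diluted to OD ~0.3 in PBS, and compounds (berberine ± INF55, or hybrids) were added at 3 μM each. DNA-binding fluorescence increase was followed at ex 355/em 517 nm, in arbitrary units, with background subtracted. At least three independent experiments.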

The target is the same in data set [13]. Description: Inhibition of NorA in Staphylococcus aureus 8325-4 assessed as decrease in Berberine MIC.
Data set [14] shares this target. Description: Inhibition of NorA in Staphylococcus aureus K2378 overexpressing NorA assessed as accumulation of compound at 3 uM by fluorescence assay. Summed up: as §4
For data set [15], the system named is Staphylococcus aureus. Description: Cellular uptake in NorA-deficient Staphylococcus aureus K1758 assessed as accumulation of compound at 3 uM by fluorescence assay. It counts as ADME, organism-based. The conditions noted are these: in vivo. In a few lines:
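K1758 (ΔnorA) cells grown at 37°C to OD600 1.5, washed twice in PBS, then energized 1 h at 37°C with aeration in PBS plus 10 mM dextrose at OD ~0.8. Cells washed again and diluted to OD ~0.3 in PBS. Compound added at 3 μM. DNA-binding fluorescence read at ex 355/em 517 nm, cell-free background subtracted, arbitrary units; ≥3 independent experiments.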

The target of data set [16] is T1, Quinolone resistance protein NorA (Staphylococcus aureus). In words: Inhibition of NorA in Staphylococcus aureus 8325-4 assessed as assessed as accumulation of compound at 3 uM by fluorescence assay. Summed up: as §4
Data set [17] concerns Staphylococcus aureus. In words: Antibacterial activity against NorA-deficient Staphylococcus aureus K1758 after 18 hrs by two fold serial dilution method in presence of INF55. It counts as functional, organism-based.
Data set [18] concerns the target T1, Quinolone resistance protein NorA (Staphylococcus aureus). Description: Inhibition of NorA in Staphylococcus aureus K2378 overexpressing NorA assessed as decrease in Berberine MIC.
For data set [19] the target is unchanged. Description: Inhibition of NorA in Staphylococcus aureus 8325-4 assessed as accumulation of compound at 3 uM by fluorescence assay. In a few lines:
as §4

Data set [20] has the same target. In words: Inhibition of NorA in Staphylococcus aureus K2378 overexpressing NorA assessed as accumulation of Berberine at 3 uM by fluorescence assay in presence of INF55. In a few lines:
as §4

For data set [21], the system named is Enterococcus faecalis. In words: Antibacterial activity against Enterococcus faecalis infected in Caenorhabditis elegans assessed as organism survival at 8.6 uM. The class given is functional, organism-based. In a few lines: as §3

Consider `COc1ccc2c(Cc3cccc(-c4cc5cc([N+](=O)[O-])ccc5[nH]4)c3)c3[n+](cc2c1OC)CCc1cc2c(cc1-3)OCO2`, for which the outcome in data set [1], in data set [3] and in data set [10] was Active. Also, the MIC in data set [2], in data set [5] and in [9] was 20.1 µM throughout. In addition, the inhibition entry in data set [4], in data set [6], in data set [8] and in data set [11] was “Active” in each case. In addition, the inhibition result in data set [7] is “inactive”.
On to `COc1ccc2c(Cc3ccc(-c4cc5cc([N+](=O)[O-])ccc5[nH]4)cc3)c3[n+](cc2c1OC)CCc1cc2c(cc1-3)OCO2`, for which the outcome in data set [1], in [3] and in [10] was Active. In addition, the MIC in data set [2] came to 40.2 µM; in data set [5] it was 40.2 µM; in data set [9], 20.1 µM. Moreover, the inhibition entry in [4], in data set [6], in data set [8] and in [11] was “Active” each time. Also, the inhibition entry in data set [7] is “inactive”.
On to `COc1ccc2cc3[n+](cc2c1OC)CCc1cc2c(cc1-3)OCO2.[Cl-]` [BERBERINE CHLORIDE], for which the inhibition entry in data set [12], in [16] and in data set [20] was “Active” each time. The minimum inhibitory concentration (MIC) in data set [2] is 325 µM; in data set [5], over 650 µM; in [9] it was 40 µM. Also, the result in data set [13], in [17] and in data set [18] was Active. Also, the inhibition result in data set [14] and in [19] was “inactive” each time. Besides, the Drug uptake result in data set [15] is “Active”.
`CN[C@H](CC(C)C)C(=O)N[C@H]1C(=O)N[C@@H](CC(N)=O)C(=O)N[C@H]2C(=O)N[C@H]3C(=O)N[C@H](C(=O)N[C@H](C(=O)O)c4cc(O)cc(O)c4-c4cc3ccc4O)[C@H](O)c3ccc(c(Cl)c3)Oc3cc2cc(c3O[C@@H]2O[C@H](CO)[C@@H](O)[C@H](O)[C@H]2O[C@H]2C[C@](C)(N)[C@H](O)[C@H](C)O2)Oc2ccc(cc2Cl)[C@H]1O`: the outcome in data set [21] was Active.
For the molecule `COc1ccc2c(Cc3ccccc3-c3cc4cc([N+](=O)[O-])ccc4[nH]3)c3[n+](cc2c1OC)CCc1cc2c(cc1-3)OCO2`, the results for the MIC in [2], in [5] and in data set [9] were 9.4 µM, 18.8 µM and 9.4 µM, respectively.
